Bioassay records (PubChem)
L929 necroptosis = inhibitors of zVAD-triggered necroptosis, primary screen, L929 cells | actives 0.38% (n = 220,000) | viability rescue, % at 10 µM | L929 zVAD necroptosis rescue, ATP luminescence, 24 h; with zVAD 60 µM;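 active means activation, scaled between plate controls, above about 75%, limit read from the data; inactive means activation under that limit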;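 further: 0% = zVAD with DMSO and 100% = DMSO alone without zVAD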
Pf gamet viab = late stage P. falciparum gametocyte viability inhibitors, primary screen, ATP luminescence, HTS; P. falciparum stage V gametocytes, 24 h; inhibition, % at 10.9 µM; actives 0.065% (n = 150,000); AID 743093, 2013;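 active means inhibition above the mean plus 3 SD of compounds within the control limits, set per campaign, cut at about 38% in these data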;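 further: 0% = DMSO wells and 100% = medium only without gametocytes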
TNF death inh = inhibitors of TNF-alpha triggered necroptosis, primary screen, cell-based, Jurkat FADD-/-, single concentration. Jurkat FADD-/- TNF necroptosis rescue, ATP luminescence, 24 h; 0 = TNF only, 100 = no-TNF cells. activation (protection from cell death), % at 10 µM. actives 0.068% (n = 220,000). AID 463075, 2010;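 active means activation, meaning protection from cell death, of at least 50% relative to plate controls; inactive means activation below 50%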;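 further: necroptosis triggered by 40 ng/mL TNF-alpha added together with compound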
m-calpain inh = inhibitors of pig calpain II, primary screen, biochemical, fluorogenic peptide substrate, 1536-well; actives 0.37% (n = 220,000); purified calpain II, 30 min; inhibition, % at 16 µM; AID 1236, 2008;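 active means inhibition above about 50%, limit read from the data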
Wee1 degr inh = Wee1 degradation inhibitors, primary screen, cell-based, HeLa, Wee1K328M-luciferase, luminescence; Wee1-like protein kinase (Homo sapiens), P30291; HeLa Luc-Wee1K328M stability; 100% = proteasome inhibitor MG132 effect; reporter increase, % at 5 µM; actives 1.2% (n = 220,000);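 active means activation above the mean of all tested compounds plus 3 SD, set per screening run, cut at about 8.8% in these data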;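 further: cells exposed to compound for 20 h before luminescence read; 0% = DMSO alone and 100% = MG132 at 30 µM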
RBBP9 inh = human RBBP9 inhibitors, primary screen, biochemical, fluorescence polarization, FP-Rh probe, HTS; Serine hydrolase RBBP9 (Homo sapiens), O75884; recombinant RBBP9; inhibition, % at 7.94 µM; actives 0.2% (n = 220,000);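 active means inhibition above the campaign mean of all tested compounds plus 3 SD, cut at about 14% in these data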;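 further: plate controls were DMSO wells with RBBP9 for no effect and wells lacking RBBP9 protein for full effect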
Target sequence (O75884 whole entry, looked up): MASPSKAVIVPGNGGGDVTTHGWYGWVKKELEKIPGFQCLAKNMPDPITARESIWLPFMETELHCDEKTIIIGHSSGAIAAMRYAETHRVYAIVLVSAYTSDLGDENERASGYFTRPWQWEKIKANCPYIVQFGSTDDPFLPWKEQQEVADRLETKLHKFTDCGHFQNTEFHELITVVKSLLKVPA
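Measured by – fluorescence polarization · Test system – RBBP9 protein · Input – 2.5 µM RBBP9 dispensing solution, before mixing · Measure – percent inhibition from mP, scaled between DMSO and no-protein wells · Benchmarks – DMSO-treated enzyme wells and wells lacking RBBP9 · Times – preincubation 30 min plus labeling 45 min at 25 °C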
Wee1 degr conf = Wee1 degradation inhibitors, confirmation, cell-based, HeLa, Wee1K328M-luciferase, luminescence, triplicate; shares compounds with Wee1 degr inh; HeLa Luc-Wee1K328M degradation; vehicle 0%, proteasome-blocked wells 100%; activation, % at 5 µM; actives 4% (n = 1,100); AID 1410, 2008; in the data active means activation above about 8.9%
* hit, by the source's call; i = inactive; / = no result given. In the library only some 2.1% were active in any assay of this set; here they are far more common.

SMILES	L929 necroptosis	Pf gamet viab	TNF death inh	m-calpain inh	Wee1 degr inh	RBBP9 inh	Wee1 degr conf
O=C(NCCO)C(F)(F)C(F)(F)C(F)(F)OC(F)(C(=O)NCCO)C(F)(F)F (stereo not drawn)	-1	-13	0	16	12*	-5	0
O=C(CCCCn1c(=O)c2ccccc2n(Cc2ccccc2)c1=O)NC1CCN(Cc2ccccc2)CC1	-1	6	0	-7	11*	-3	0
CCC(/C=N/NC(=O)C(N)=O)CC	2	-11	1	-2	-1	3	/
CN(C)CCCNc1oc(-c2ccccc2)nc1C#N	2	/	2	i	14*	-9	-1
NC(=O)C1CCN(Cc2nc(-c3cccs3)no2)CC1	1	8	4	-5	-1	1	/
CCCNC(=O)c1nc(C)n(-c2ccc([N+](=O)[O-])cc2)n1	3	6	1	-2	3	-1	/
O=S1(=O)N=C(Nc2ccc(N3CCOCC3)c(Cl)c2)c2ccccc21	3	-1	-2	8	11*	-6	6
CCC(C)n1c(SCc2ccccc2)nc2ccsc2c1=O (stereo not drawn)	0	/	0	24	0	-6	/
C#CCOCCOCCOCCNc1nc(N2CCN(C(=O)[C@H]([C@@H](C)CC)n3cc([C@@H](N)CO)nn3)CC2)nc(N2CCN(C(=O)[C@H](CCCCN)n3cc([C@@H](N)CO)nn3)CC2)n1	/	-14	/	/	/	/	/
Cc1ccc(NC(=O)C2(c3ccccc3)CCOCC2)c([N+](=O)[O-])c1	0	-28	1	21	1	-5	/
O=C(/C=C/c1ccccc1)OCCCN=C1NS(=O)(=O)c2ccccc21	0	/	-1	-3	-3	-1	/
Cc1cccc(-n2c(=S)[nH]c3nc4c(cc3c2=O)COC(C)(C)C4)c1	0	-9	2	0	18*	3	-1
CCOc1cc(-c2nc(-c3ccccc3OC)no2)cc(OCC)c1OCC	0	-13	-1	-15	14*	-9	0
COc1cc(Cl)c(C)cc1NC(=O)COC(=O)C(NS(=O)(=O)c1ccc(Cl)cc1)C(C)O (stereo not drawn)	0	/	1	6	2	-5	/
N#Cc1ccccc1Oc1ccccc1C=O	1	32	-4	21	1	-4	/
CCOC(=O)N1CCN(C(=O)CCCCn2c(=S)[nH]c3ccsc3c2=O)CC1	0	/	0	35	13*	-1	1
COCCn1c(-c2ccc(-c3ccc([N+](=O)[O-])cc3Br)o2)nc2c1c(=O)[nH]c(=O)n2CC(C)C	0	15	-3	-149	0	-10	/
O=C(Cc1ccccc1)Nc1ccccc1N1CCOCC1	0	7	-2	-18	21*	-2	1
NC(=S)N/N=C1\c2ccccc2-c2c(C(=O)O)cccc21	/	-6	/	/	/	/	/
CC(C)C(O)(C#CCN1CCCCC1)c1ccccc1 (stereo not drawn)	1	/	2	17	12*	9	2
COc1ccc(-c2nc(NC(=O)c3n[nH]c(=O)c4ccccc34)sc2C)cc1	0	3	1	-28	32*	-8	-3
Cc1cc(C)n(-c2ccc(C(=O)Nc3ccccc3N3CCOCC3)cc2)n1	0	/	-4	4	7	-2	/
COCCNC(=O)C(C)OC(=O)c1cc2occc2n1C (stereo not drawn)	-1	/	-1	11	-1	1	/
CCCCCCCCC[n+]1cccc2c3ccccc3ccc21	14	/	-20	-21	-2	1	/
Cc1ccc(C)c(NC(=O)CCN2CCC(C)CC2)c1	/	16	/	/	/	/	/
SMILES	L929 necroptosis	Pf gamet viab	TNF death inh	m-calpain inh	Wee1 degr inh	RBBP9 inh	Wee1 degr conf
C=C(C)COc1ccc(-c2[nH]ncc2Oc2ccc(OC)cc2)c(O)c1	1	1	-1	28	18*	-2	4
COc1cc([N+](=O)[O-])ccc1NC(=S)NC(=O)CC(C)(C)C	1	/	4	0	3	-5	/
O=C(CN1CCOCC1)N/N=C/C=C/c1ccccc1	-1	-21	-1	32	23*	1	0
COc1cccc(CN2CCN(C(=S)NCc3ccc(Cl)cc3)CC2)c1	7	-32	2	18	0	1	/
CCN=C(NCC)SC1CC(=O)N(c2ccc(OCC)cc2)C1=O (stereo not drawn)	0	/	1	-5	16*	2	6
CC(=O)Nc1ccc2nc(NC(=O)c3cccs3)sc2c1	-1	9	-2	-11	11*	-1	1
Cc1cc(-c2nnc(-c3cccc(Cl)c3)o2)no1	0	-3	1	-17	18*	-5	2
Cc1cc(F)ccc1NC(=O)c1ccc(NS(=O)(=O)c2cc(C(C)(C)C)ccc2C)cc1	1	-3	2	0	13*	-19	1
COc1cc(C2C3=C(CC(C)(C)CC3=O)OC3=C2C(=O)CC(C)(C)C3)cc([N+](=O)[O-])c1O	-1	12	1	-2	-2	7	/
COc1ccc(C(=O)N=c2sc3c(C)ccc(OC)c3n2C)cc1OC	0	-13	-13	-245	12*	-13	8
COC(=O)c1ccc(NC(=O)Nc2ccc(F)cc2)cc1	73	/	3	29	-1	-6	/
Cc1ccc(C(=O)COC(=O)CCc2ccc(S(=O)(=O)N3CCCCC3)cc2)cc1	1	/	0	-4	-2	-6	/
O=C(NC1CCCCC1)C(c1cccnc1)N(C(=O)c1csnn1)C1CCCC1 (stereo not drawn)	-1	/	-1	-14	0	-6	/
Fc1ccccc1-c1ccc(/C=N/Nc2nc3ccccc3[nH]2)o1	1	17	-2	-10	3	2	/
Cc1cc(-n2nnc3ccccc32)nc2ccccc12	0	/	-2	-17	13*	2	4
Cn1c(CCc2ccc(N)cc2)nc2ccccc21	0	-12	-1	-24	18*	4	4
N#C/C(=C\c1cn[nH]c1-c1ccccc1Br)C(=O)O	1	20	-3	-18	13*	-1	-1
CCCCN1CNC(=S)N(CCc2ccccc2)C1	0	-11	1	16	12*	-7	3
